{
  "source": "ChEMBL document CHEMBL1140079",
  "about": "“Discovery of orally bioavailable cathepsin S inhibitors for the reversal of neuropathic pain” (J Med Chem, 2008)",
  "key": {"Cathepsin S": {"biological_target": "Cathepsin S (Homo sapiens, UniProt P25774)", "sequence (P25774 whole entry)": "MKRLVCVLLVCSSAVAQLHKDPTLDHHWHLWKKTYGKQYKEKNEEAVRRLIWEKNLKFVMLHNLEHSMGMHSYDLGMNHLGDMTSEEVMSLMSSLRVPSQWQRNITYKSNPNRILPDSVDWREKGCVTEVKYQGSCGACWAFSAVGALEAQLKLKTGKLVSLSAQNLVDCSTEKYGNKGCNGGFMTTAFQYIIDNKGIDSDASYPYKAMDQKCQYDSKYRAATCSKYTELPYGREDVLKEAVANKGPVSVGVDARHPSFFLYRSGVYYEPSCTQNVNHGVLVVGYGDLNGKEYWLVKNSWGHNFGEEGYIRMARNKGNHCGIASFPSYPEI", "assay": "Inhibition of human recombinant cathepsin S by fluorescence assay", "procedure,_shortened": "(§1)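 Recombinant human enzymes in a fluorescence assay; substrate Z-Phe-Arg-MCA for cathepsins K and L, Z-Leu-Leu-Arg-MCA for cathepsin S. Means of two experiments, each run in duplicate; individual points within a 2-fold range of each other.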"}, "Cathepsin K": {"biological_target": "T1, Cathepsin K (Homo sapiens, UniProt P43235)", "T1 sequence (P43235 whole entry)": "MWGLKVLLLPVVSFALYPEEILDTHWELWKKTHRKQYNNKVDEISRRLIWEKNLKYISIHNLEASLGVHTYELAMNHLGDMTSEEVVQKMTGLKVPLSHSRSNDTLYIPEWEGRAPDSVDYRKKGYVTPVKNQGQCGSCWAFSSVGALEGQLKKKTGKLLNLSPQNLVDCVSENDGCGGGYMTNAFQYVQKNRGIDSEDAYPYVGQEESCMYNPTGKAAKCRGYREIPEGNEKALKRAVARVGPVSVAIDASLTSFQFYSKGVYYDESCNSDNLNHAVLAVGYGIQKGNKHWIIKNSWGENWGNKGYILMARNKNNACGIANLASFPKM", "assay": "Inhibition of human recombinant cathepsin K by fluorescence assay", "procedure,_shortened": "as §1"}, "Procathepsin L": {"biological_target": "Procathepsin L (Homo sapiens, UniProt P07711)", "sequence (P07711 whole entry)": "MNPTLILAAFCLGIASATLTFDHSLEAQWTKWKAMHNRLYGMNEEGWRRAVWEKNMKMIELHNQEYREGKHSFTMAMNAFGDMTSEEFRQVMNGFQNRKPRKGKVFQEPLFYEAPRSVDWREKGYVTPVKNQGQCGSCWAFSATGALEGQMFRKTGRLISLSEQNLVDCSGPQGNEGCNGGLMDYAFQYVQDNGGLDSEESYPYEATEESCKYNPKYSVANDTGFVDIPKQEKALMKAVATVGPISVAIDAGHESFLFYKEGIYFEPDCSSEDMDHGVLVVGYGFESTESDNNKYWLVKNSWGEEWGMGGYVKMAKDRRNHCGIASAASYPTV", "assay": "Inhibition of human recombinant cathepsin L by fluorescence assay", "procedure,_shortened": "as §1"}},
  "data": [
    {"compound": "CC(=O)N1CCCN(c2ccc(OCc3cc4cnc(C#N)nc4n3CCC3CCCCC3)cc2)CC1", "values": [
      {"measurement": "IC50", "setting": "Cathepsin S", "value": 11, "unit": "nM"},
      {"measurement": "IC50", "setting": "Cathepsin K", "value": 290, "unit": "nM"},
      {"measurement": "IC50", "setting": "Procathepsin L", "value": "> 1000", "unit": "nM"}
    ]},
    {"compound": "CC(=O)N1CCN(c2ccc(OCc3cc4cnc(C#N)nc4n3CCc3ccc(Cl)cc3)cc2)CC1", "values": [
      {"measurement": "IC50", "setting": "Cathepsin S", "value": 17, "unit": "nM"},
      {"measurement": "IC50", "setting": "Cathepsin K", "value": "> 1000", "unit": "nM"},
      {"measurement": "IC50", "setting": "Procathepsin L", "value": "> 1000", "unit": "nM"}
    ]},
    {"compound": "CC(=O)N1CCN(c2ccc(OCc3cc4cnc(C#N)nc4n3CCC3CCCCCC3)cc2)CC1", "values": [
      {"measurement": "IC50", "setting": "Cathepsin S", "value": 50, "unit": "nM"},
      {"measurement": "IC50", "setting": "Cathepsin K", "value": "> 2000", "unit": "nM"},
      {"measurement": "IC50", "setting": "Procathepsin L", "value": "> 2000", "unit": "nM"}
    ]},
    {"compound": "CC(=O)N1CCN(c2ccc(OCc3cc4cnc(C#N)nc4n3CCC3CCCCC3)cc2F)CC1", "values": [
      {"measurement": "IC50", "setting": "Cathepsin S", "value": 9, "unit": "nM"},
      {"measurement": "IC50", "setting": "Cathepsin K", "value": "> 1000", "unit": "nM"},
      {"measurement": "IC50", "setting": "Procathepsin L", "value": "> 1000", "unit": "nM"}
    ]}
  ]
}
